Consider 33 molecules from ChEMBL document CHEMBL1146234, “Synthesis and biological evaluation of N-pyrazolyl-N'-alkyl/benzyl/phenylureas: a new class of potent inhibitors of interleukin 8-induced neutrophil chemotaxis” (J Med Chem, 2007).

Active and inactive are the calls of the source. No cut-off for these calls is given here.

Assay [1] relates to Neutrophil. Put plainly: Cytotoxicity against human neutrophils assessed as viable cells after 2 hrs. The assay is classed as functional. Details: concentration or dose not given beside the values. The method in brief: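 Human neutrophils (2 × 10⁶/mL) from healthy donors were incubated 2 h at 37 °C under CO₂ in HBSS:PBS (3:1) with 1 mg/mL BSA, with compounds. Membrane integrity was read by fluorescein diacetate/ethidium bromide staining for 10 min at room temperature, under UV dark-field microscopy. Green cells were scored viable; red nuclei were scored necrotic.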

Assay [2] deals with Neutrophil. The assay can be described thus: Inhibition of IL8-induced neutrophil chemotaxis after 45 mins by Boyden chamber assay. The format is functional, cell-based. The note with it: Homo sapiens, 0.75 h. The procedure, abridged: (§1)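 Leading-front Boyden assay with donor neutrophils. Cells were preincubated 15 min at room temperature ± compound. Then 4 × 10⁵ cells were placed above a 3 µm cellulose ester filter, with IL8 or fMLP below. After 45 min at 37 °C, filters were hematoxylin-stained and the leading-front distance was read at ×400, 5 fields per filter, in duplicate. Net migration = stimulated minus spontaneous. IC₅₀ came from nonlinear regression, ≥3 experiments.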

Assay [3] has as its system Neutrophil. Put plainly: Inhibition of fMLP-induced neutrophil chemotaxis after 45 mins by Boyden chamber assay. The assay is classed as functional, cell-based. The conditions noted are these: Homo sapiens. The method in brief:
as §1

Assay [4] concerns Mus musculus. Put plainly: Inhibition of peritoneal cell count in zymosan-induced Swiss mouse peritoneal fluid at 100 mg/kg, po. The format is functional. The procedure, abridged: (§2)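 Male Swiss mice (25-30 g), fasted 16 h, n = 8 per group, were dosed orally 1 h before i.p. zymosan (5 mg/mL, 0.2 mL). Dexamethasone 1 mg/kg os served as reference. At 4 h, peritoneal lavage used 3 mL PBS with 3 mM EDTA. Total leukocytes were counted in a Neubauer chamber (Türk 1:100), with differentials by light microscopy. Counts were compared with vehicle by Student's t-test.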

In assay [5] the test system is Mus musculus. Put plainly: Inhibition of peritoneal granulocyte count in zymosan-induced Swiss mouse peritoneal fluid at 100 mg/kg, po. The format is functional. The method in brief: as §2
For assay [6], the system named is Mus musculus. Put plainly: Monocyte percentage in zymosan-induced Swiss mouse peritoneal fluid at 100 mg/kg, po.
In assay [7] the test system is Mus musculus. Put plainly: Lymphocyte percentage in zymosan-induced Swiss mouse peritoneal fluid at 100 mg/kg, po.
In assay [8] the test system is Mus musculus. Put plainly: Granulocyte percentage in zymosan-induced Swiss mouse peritoneal fluid at 100 mg/kg, po.
Assay [9] relates to Mus musculus. Put plainly: Inhibition of peritoneal cell count in zymosan-induced Swiss mouse peritoneal fluid at 1 mg/kg, po. The format is functional. The note with it: read-out: Inhibition. The method in brief: as §2
For assay [10], the system named is Mus musculus. Put plainly: Inhibition of peritoneal granulocyte count in zymosan-induced Swiss mouse peritoneal fluid at 1 mg/kg, po. The format is functional. The procedure, abridged:
as §2

Assay [11] concerns Mus musculus. Put plainly: Percentage of monocytes in zymosan-induced Swiss mouse peritoneal fluid at 1 mg/kg, po.
In assay [12] the test system is Mus musculus. Put plainly: Percentage of lymphocytes in zymosan-induced Swiss mouse peritoneal fluid at 1 mg/kg, po.
For assay [13], the system named is Mus musculus. The assay can be described thus: Percentage of granulocytes in zymosan-induced Swiss mouse peritoneal fluid at 1 mg/kg, po.

As usually defined, the IC50 is the midpoint of a concentration-inhibition curve. Take `CCOC(=O)c1cnn(CC(O)c2ccccc2)c1NC(=O)Nc1cccc(Cl)c1` (stereo not given): the Activity in the assay on Neutrophil [1] worked out at 90%. The molecule also returned an IC50 in the assay with Neutrophil [2] of 1560 nM. The outcome in the assay on Neutrophil [3] was inactive.

As for `CCOC(=O)c1cnn(CC(O)c2ccccc2)c1NC(=O)NCc1ccc(F)cc1` (stereo not given), the Activity with Neutrophil [1] was found to be 90%. In the assay on Neutrophil [2], this molecule came in with an IC50 of 212 nM. Also, the outcome with Neutrophil [3] was inactive.

With `CCOC(=O)c1cnn(CC(O)c2ccccc2)c1NC(=O)NCc1ccccc1F` (stereo not given), the Activity in the assay on Neutrophil [1] was 90%. Besides, the IC50 in the assay on Neutrophil [2] came out at 1490 nM. Besides, in the assay on Neutrophil [3], the outcome was inactive.

`CCOC(=O)c1cnn(CC(O)c2ccccc2)c1NC(=O)N1CCN(C)CC1` (stereo not given): in the assay on Neutrophil [1], the Activity worked out at 90%. The molecule also gave a half-inhibitory concentration (IC50) in the assay on Neutrophil [2] of 865 nM. In addition, the result with Neutrophil [3] was inactive.

Regarding `CCOC(=O)c1cnn(CC(O)c2ccccc2)c1NC(=O)Nc1ccccc1OC` (stereo not given), the Activity in the assay with Neutrophil [1] came to 90%. In the assay with Neutrophil [2], 1200 nM corresponded to half-maximal inhibition (IC50). Besides, the result in the assay on Neutrophil [3] was inactive.

As to `CCOC(=O)c1cnn(CC(O)c2ccccc2)c1NC(=O)N1CCCCC1` (stereo not given), the Activity with Neutrophil [1] came out at 90%. The IC50 in the assay on Neutrophil [2] came to 3090 nM. In addition, in the assay with Neutrophil [3], the outcome was inactive.

Turning to `CC(C)NC(=O)Nc1c(C#N)cnn1CC(O)c1ccccc1` (stereo not given), in the assay with Neutrophil [1], the Activity came out at 90%. In addition, the IC50 in the assay on Neutrophil [2] worked out at 35 nM. In the assay with Neutrophil [3], the result was inactive.

Take `CCOC(=O)c1cnn(CC(O)c2ccccc2)c1NC(=O)NCc1cccc(Br)c1` (stereo not given): in the assay with Neutrophil [1], the Activity is recorded as 90%. In the assay with Neutrophil [2], this molecule had an IC50 of 198 nM. The result with Neutrophil [3] was inactive.

Take `CCOC(=O)c1cnn(CC(O)c2ccccc2)c1NC(=O)NCc1ccc(Br)cc1` (stereo not given): the Activity with Neutrophil [1] is 90%. It took 3890 nM to reach half-maximal inhibition in the assay with Neutrophil [2] (IC50). The outcome with Neutrophil [3] was inactive.

On to `CCOC(=O)c1cnn(CC(O)c2ccccc2)c1NC(=O)Nc1ccc(C)cc1` (stereo not given), for which the Activity in the assay on Neutrophil [1] is 90%. In addition, half-maximal inhibition in the assay on Neutrophil [2] (IC50) was put at 445 nM. In the assay with Neutrophil [3], the result was inactive.

With `CCOC(=O)c1cnn(CC(O)c2ccccc2)c1NC(=O)N1CCN(Cc2ccccc2)CC1` (stereo not given), the Activity in the assay on Neutrophil [1] was determined as 90%. In addition, the outcome in the assay with Neutrophil [3] was inactive.

Turning to `CCOC(=O)c1cnn(CC(O)c2ccccc2)c1NC(=O)NCc1ccc(Cl)cc1` (stereo not given), the Activity in the assay with Neutrophil [1] is listed as 90%. In the assay on Neutrophil [2], the concentration for half-maximal inhibition (IC50) is 935 nM. Moreover, the outcome in the assay on Neutrophil [3] was inactive.

For `CCOC(=O)c1cnn(CC(O)c2ccccc2)c1NC(=O)NCc1ccccc1Br` (stereo not given), the Activity in the assay on Neutrophil [1] was determined as 90%. In addition, the IC50 in the assay on Neutrophil [2] was 1780 nM. In addition, the outcome with Neutrophil [3] was inactive.

With `CCOC(=O)c1cnn(CC(O)c2ccccc2)c1NC(=O)Nc1cccc(OC)c1` (stereo not given), the Activity with Neutrophil [1] was determined as 90%. This molecule also returned a concentration for half-maximal inhibition (IC50) in the assay on Neutrophil [2] of 1400 nM. For the same molecule, the result in the assay on Neutrophil [3] was inactive.

Turning to `CCOC(=O)c1cnn(CC(O)c2ccccc2)c1NC(=O)Nc1ccccc1F` (stereo not given), the Activity with Neutrophil [1] is reported as 90%. The same molecule came in with an IC50 in the assay on Neutrophil [2] of 33 nM. Further, in the assay with Neutrophil [3], the outcome was inactive.

`CCOC(=O)c1cnn(CC(O)c2ccccc2)c1NC(=O)Nc1cccc(Br)c1` (stereo not given): the Activity in the assay on Neutrophil [1] worked out at 90%. The IC50 with Neutrophil [2] was 424 nM. The result in the assay on Neutrophil [3] was inactive.

`CCOC(=O)c1cnn(CC(O)c2ccccc2)c1NC(=O)Nc1ccc(Br)cc1` (stereo not given): in the assay with Neutrophil [1], the Activity was 90%. In the assay with Neutrophil [2], this molecule gave an IC50 of 92 nM. Further, the outcome with Neutrophil [3] was inactive.

For `CCOC(=O)c1cnn(CC(O)c2ccccc2)c1NC(=O)N1CCCC1` (stereo not given), the Activity in the assay on Neutrophil [1] stood at 90%. The molecule further came in with an IC50 in the assay with Neutrophil [2] of 4950 nM. For the same molecule, in the assay on Neutrophil [3], the outcome was inactive.

Take `CCOC(=O)c1cnn(CC(O)c2ccccc2)c1NC(=O)Nc1cccc(C)c1` (stereo not given): in the assay with Neutrophil [1], the Activity worked out at 90%. This molecule gave an IC50 with Neutrophil [2] of 398 nM. Further, the result in the assay with Neutrophil [3] was inactive.

On to `CC(C)NC(=O)Nc1c(C(=O)O)cnn1CC(O)c1ccccc1` (stereo not given), for which, in the assay with Neutrophil [1], the Activity is given as 90%. In the assay with Neutrophil [2], this molecule returned an IC50 of 251 nM. The result in the assay on Neutrophil [3] was inactive.

Take `CCOC(=O)c1cnn(CC(O)c2ccccc2)c1NC(=O)NCc1cccc(F)c1` (stereo not given): in the assay on Neutrophil [1], the Activity turned out to be 90%. In the assay with Neutrophil [2], the IC50 came to 318 nM. The outcome in the assay with Neutrophil [3] was inactive.

Regarding `CCOC(=O)c1cnn(CC(O)c2ccccc2)c1NC(=O)Nc1cccc(F)c1` (stereo not given), the Activity in the assay on Neutrophil [1] was found to be 90%. In addition, the concentration for half-maximal inhibition (IC50) in the assay with Neutrophil [2] stood at 36 nM. Moreover, in the assay with Neutrophil [3], the result was inactive. Moreover, the values for the inhibition in vivo at 100 mg/kg with Mus musculus [4] and in the assay with Mus musculus [5] were 29% and 33%, respectively. Moreover, the % monocytes at 100 mg/kg with Mus musculus [6] was determined as 10%. Also, the % lymphocytes at 100 mg/kg in the assay on Mus musculus [7] was determined as 28%. In the assay with Mus musculus [8], this molecule had a % granulocytes at 100 mg/kg of 62%.

On to `N#Cc1cnn(CC(O)c2ccccc2)c1NC(=O)Nc1ccccc1` (stereo not given), for which the Activity in the assay on Neutrophil [1] was determined as 90%. The molecule also came in with an IC50 with Neutrophil [2] of 225 nM. Also, the outcome with Neutrophil [3] was inactive.

For `C[C@@H]1C[C@H]2[C@@H]3CCC4=CC(=O)C=C[C@]4(C)[C@@]3(F)[C@@H](O)C[C@]2(C)[C@@]1(O)C(=O)CO` [DEXAMETHASONE], the values for the inhibition in vivo at 1 mg/kg in the assay on Mus musculus [9] and in the assay with Mus musculus [10] were 33% and 62%, respectively. The % monocytes at 1 mg/kg in the assay on Mus musculus [11] was 14%. The molecule further returned a % lymphocytes at 1 mg/kg with Mus musculus [12] of 44%. In addition, the % granulocytes at 1 mg/kg in the assay with Mus musculus [13] was found to be 42%.

With `CCOC(=O)c1cnn(CC(O)c2ccccc2)c1NC(=O)Nc1ccc(Cl)cc1` (stereo not given), the Activity in the assay with Neutrophil [1] is reported as 90%. In the assay with Neutrophil [2], this molecule showed an IC50 of 345 nM. Further, the outcome in the assay on Neutrophil [3] was inactive.

Regarding `CCOC(=O)c1cnn(CC(O)c2ccccc2)c1NC(=O)NCc1ccccc1Cl` (stereo not given), the Activity in the assay on Neutrophil [1] is on record as 90%. Besides, the IC50 with Neutrophil [2] was determined as 1240 nM. Also, the result in the assay on Neutrophil [3] was inactive.

As for `CCOC(=O)c1cnn(CC(O)c2ccccc2)c1NC(=O)NCc1cccc(Cl)c1` (stereo not given), the Activity with Neutrophil [1] was found to be 90%. In the assay with Neutrophil [2], this molecule returned an IC50 of 570 nM. In addition, the outcome in the assay on Neutrophil [3] was inactive.

Consider `CCOC(=O)c1cnn(CC(O)c2ccccc2)c1NC(=O)N1CCOCC1` (stereo not given), for which the Activity in the assay on Neutrophil [1] was 90%. This molecule also returned an IC50 in the assay on Neutrophil [2] of 950 nM. Besides, in the assay on Neutrophil [3], the outcome was inactive.

Consider `CCOC(=O)c1cnn(CC(O)c2ccccc2)c1NC(=O)NC1CC1` (stereo not given), for which, in the assay on Neutrophil [1], the Activity came to 90%. In the assay on Neutrophil [2], this molecule gave an IC50 of 5520 nM. Moreover, the outcome with Neutrophil [3] was inactive.

For `CCOC(=O)c1cnn(CC(O)c2ccccc2)c1NC(=O)NCCc1ccccc1` (stereo not given), the Activity in the assay with Neutrophil [1] is listed as 90%. This molecule also had an IC50 in the assay on Neutrophil [2] of 610 nM. Further, the outcome with Neutrophil [3] was inactive.

`CCOCCNC(=O)Nc1c(C(=O)OCC)cnn1CC(O)c1ccccc1` (stereo not given): the Activity with Neutrophil [1] is recorded as 90%. Moreover, the midpoint of inhibition in the assay with Neutrophil [2], the IC50, lay at 1000 nM. Besides, in the assay with Neutrophil [3], the result was inactive.

Consider `CCOC(=O)c1cnn(CC(O)c2ccccc2)c1NC(=O)Nc1ccc(F)cc1` (stereo not given), for which the Activity with Neutrophil [1] turned out to be 90%. Further, the IC50 with Neutrophil [2] was 33 nM. In addition, the outcome in the assay on Neutrophil [3] was inactive.

For `CC(C)NC(=O)Nc1ccnn1CC(O)c1ccccc1` (stereo not given), in the assay on Neutrophil [1], the Activity came out at 90%. The same molecule yielded an IC50 in the assay with Neutrophil [2] of 825 nM. Besides, the result with Neutrophil [3] was inactive.
